Measured values as given in ChEMBL document CHEMBL5661986, “Discovery of the SMYD3 Inhibitor BAY-6035 Using Thermal Shift Assay (TSA)-Based High-Throughput Screening” (SLAS Discov, 2021).
In brackets after ≈: the same amount, converted by molar mass. Activity calls are given as the source filed them. The calls are words filed in the database; no cut-off is given here.

Assays:
[1] = molecular target: T1, Histone-lysine N-methyltransferase SMYD3 (Homo sapiens, UniProt Q9H7B4); assay: Binding affinity to recombinant human SMYD3 expressed in Escherichia coli assessed as catalytic inhibition using DYDNPIFEKFGKGGTYPRRYHVSYHGK-Biotin as substrate by scintillation proximity assay
T1 sequence (Q9H7B4 whole entry): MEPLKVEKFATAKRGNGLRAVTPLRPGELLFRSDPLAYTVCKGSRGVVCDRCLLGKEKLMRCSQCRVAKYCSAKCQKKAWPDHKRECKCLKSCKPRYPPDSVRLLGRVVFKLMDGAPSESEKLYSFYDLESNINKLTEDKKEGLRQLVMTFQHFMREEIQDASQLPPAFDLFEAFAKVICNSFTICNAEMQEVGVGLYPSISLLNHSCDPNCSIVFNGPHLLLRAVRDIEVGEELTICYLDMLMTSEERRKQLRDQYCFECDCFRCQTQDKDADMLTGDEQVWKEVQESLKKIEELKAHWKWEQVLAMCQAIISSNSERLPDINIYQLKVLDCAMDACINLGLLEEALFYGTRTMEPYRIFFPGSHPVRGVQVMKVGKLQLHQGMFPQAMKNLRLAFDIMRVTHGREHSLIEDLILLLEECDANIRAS

[2] = Kinetic solubility of the compound at pH 6.5; type: physicochemical; conditions: buffer, read-out: Kinetic_solubility
[3] = molecular target: T1, Histone-lysine N-methyltransferase SMYD3; assay: Binding affinity to recombinant human SMYD3 expressed in Escherichia coli assessed as dissociation constant by isothermal titration calorimetry
In short: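 Syringe held compound at 0.3 mM in 20 mM HEPES pH 7.4, 150 mM NaCl, 0.005% Tween 20, 2.5% DMSO; eight 4 µL injections at 180 s intervals into SMYD3.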

[4] = tested on: Histone-lysine N-methyltransferase SMYD3 (Homo sapiens), Q9H7B4 [UNDEFINED MUTATION]; assay: Inhibition of SMYD3 catalytic inactive mutant co-expressed with HA-tagged MAP3K2 transfected in human HeLa cells assessed as reduction of MAP3K2-K260me3 level at 1.1 uM incubated for 20 hrs by Western blotting analysis relative to control; type: cell-based
In short: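 After 4 h, compound or DMSO for 20 h. Lysates immunoblotted for MAP3K2-K260me3 (in-house antibody), HA, SMYD3 and MAP3K2 with infrared secondaries. K260me3 signal normalized to HA; three technical replicates, mean ± SEM, nonlinear fit.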

[5] = molecular target: T2, Histone-lysine N-methyltransferase SMYD3 (Homo sapiens) (UniProt Q9H7B4); assay: Inhibition of SMYD3 (unknown origin)
T2 sequence (whole entry): T1 sequence (Q9H7B4 whole entry)
In short: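 Recombinant human SMYD3 (aa 1–428, E. coli-expressed, His tag removed by TEV) at 10 nM. Reaction with 335 nM ³H-SAM and 15 µM biotinylated MAP3K2(249–273) peptide in 20 mM Tris pH 9, 2.5 mM DTT, 0.01% Triton X-100, 40 min at 23 °C. GuHCl quench, then SPA count of incorporated radioactivity. Quadruplicates normalized to DMSO and no-enzyme controls; IC50 from four-parameter logistic fit.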

[6] = molecular target: Histone-lysine N-methyltransferase ASH1L (Homo sapiens) (UniProt Q9NR48); assay: Inhibition of ASH1L (unknown origin)
[7] = molecular target: DNMT3B-DNMT3L complex (Homo sapiens) (UniProt Q9UBC3+Q9UJW3); assay: Inhibition of DNMT3B/DNMT3L (unknown origin); type: protein-complex assay
[8] = molecular target: Histone-lysine N-methyltransferase, H3 lysine-79 specific (Homo sapiens) (UniProt Q8TEK3); assay: Inhibition of DOT1L (unknown origin)
[9] = molecular target: Histone acetyltransferase p300 (Homo sapiens) (UniProt Q09472); assay: Inhibition of EP300 (unknown origin)
[10] = molecular target: Histone-lysine N-methyltransferase EHMT2 (Homo sapiens) (UniProt Q96KQ7); assay: Inhibition of G9a (unknown origin)
Homo sapiens [11] = species on record: Homo sapiens; assay: Inhibition of GLP (unknown origin)
[12] = molecular target: Histone-lysine N-methyltransferase, H3 lysine-36 specific (Homo sapiens) (UniProt Q96L73); assay: Inhibition of NSD1 (unknown origin)
[13] = molecular target: Histone-lysine N-methyltransferase NSD3 (Homo sapiens) (UniProt Q9BZ95); assay: Inhibition of NSD3 (unknown origin)
Homo sapiens [14] = species on record: Homo sapiens; assay: Inhibition of PRC2 (unknown origin)
[15] = molecular target: Protein arginine N-methyltransferase 1 (Homo sapiens) (UniProt Q99873); assay: Inhibition of PRMT1 (unknown origin)
[16] = molecular target: N-lysine methyltransferase SMYD2 (Homo sapiens) (UniProt Q9NRG4); assay: Inhibition of SMYD2 (unknown origin)
[17] = molecular target: Histone-lysine N-methyltransferase SUV39H2 (Homo sapiens) (UniProt Q9H5I1); assay: Inhibition of SUV39H2 (unknown origin)
[18] = molecular target: Histone-lysine N-methyltransferase KMT5B (Homo sapiens) (UniProt Q4FZB7); assay: Inhibition of SUV420H1 (unknown origin)
[19] = molecular target: Cyclin-dependent kinase 13 (Homo sapiens, UniProt Q14004); assay: Inhibition of CDK13 (unknown origin) by using c-myc peptide as substrate in presence of ATP
[20] = molecular target: Cyclin-dependent kinase 2/cyclin E1 (Homo sapiens, UniProt P24941); assay: Inhibition of CDK2/CyclinE (unknown origin) in presence of ATP; type: protein-complex assay
[21] = molecular target: Casein kinase I isoform gamma-3 (Homo sapiens, UniProt Q9Y6M4); assay: Inhibition of CSNK1G3 (unknown origin)
[22] = molecular target: Vascular endothelial growth factor receptor 3 (Homo sapiens, UniProt P35916); assay: Inhibition of FLT4 (unknown origin)
[23] = molecular target: Phosphatidylinositol 5-phosphate 4-kinase type-2 alpha (Homo sapiens, UniProt P48426); assay: Inhibition of human PIP4K2A
[24] = molecular target: Interleukin-1 receptor-associated kinase 1 (Homo sapiens, UniProt P51617); assay: Inhibition of IRAK1 (unknown origin) in presence of ATP
[25] = molecular target: Dual specificity mitogen-activated protein kinase kinase 5 (Homo sapiens, UniProt Q13163); assay: Inhibition of MEK5 (unknown origin) by competition binding assay
[26] = molecular target: Ribosomal protein S6 kinase alpha-6 (Homo sapiens, UniProt Q9UK32); assay: Inhibition of RSK4 (unknown origin)
COLO-679 = assay: Antiproliferative activity against human COLO-679 cells assessed as inhibition of cell viability measured for 3 to 5 days by alamar blue staining based assay; type: functional
HGC-27 = assay: Antiproliferative activity against human HGC-27 cells assessed as inhibition of cell viability measured for 3 to 5 days by alamar blue staining based assay; type: functional
Hs746T = assay: Antiproliferative activity against human Hs746T cells assessed as inhibition of cell viability measured for 3 to 5 days by alamar blue staining based assay; type: functional
Jurkat = assay: Antiproliferative activity against human Jurkat cells assessed as inhibition of cell viability measured for 3 to 5 days by alamar blue staining based assay; type: functional
PaTu 8988t = assay: Antiproliferative activity against human PaTu 8988t cells assessed as inhibition of cell viability measured for 3 to 5 days by alamar blue staining based assay; type: functional
SUD4 = assay: Antiproliferative activity against human SU-DHL-4 cells assessed as inhibition of cell viability measured for 3 to 5 days by alamar blue staining based assay; type: functional

Sequence of Histone-lysine N-methyltransferase EHMT2 (Homo sapiens) (Q96KQ7 whole entry): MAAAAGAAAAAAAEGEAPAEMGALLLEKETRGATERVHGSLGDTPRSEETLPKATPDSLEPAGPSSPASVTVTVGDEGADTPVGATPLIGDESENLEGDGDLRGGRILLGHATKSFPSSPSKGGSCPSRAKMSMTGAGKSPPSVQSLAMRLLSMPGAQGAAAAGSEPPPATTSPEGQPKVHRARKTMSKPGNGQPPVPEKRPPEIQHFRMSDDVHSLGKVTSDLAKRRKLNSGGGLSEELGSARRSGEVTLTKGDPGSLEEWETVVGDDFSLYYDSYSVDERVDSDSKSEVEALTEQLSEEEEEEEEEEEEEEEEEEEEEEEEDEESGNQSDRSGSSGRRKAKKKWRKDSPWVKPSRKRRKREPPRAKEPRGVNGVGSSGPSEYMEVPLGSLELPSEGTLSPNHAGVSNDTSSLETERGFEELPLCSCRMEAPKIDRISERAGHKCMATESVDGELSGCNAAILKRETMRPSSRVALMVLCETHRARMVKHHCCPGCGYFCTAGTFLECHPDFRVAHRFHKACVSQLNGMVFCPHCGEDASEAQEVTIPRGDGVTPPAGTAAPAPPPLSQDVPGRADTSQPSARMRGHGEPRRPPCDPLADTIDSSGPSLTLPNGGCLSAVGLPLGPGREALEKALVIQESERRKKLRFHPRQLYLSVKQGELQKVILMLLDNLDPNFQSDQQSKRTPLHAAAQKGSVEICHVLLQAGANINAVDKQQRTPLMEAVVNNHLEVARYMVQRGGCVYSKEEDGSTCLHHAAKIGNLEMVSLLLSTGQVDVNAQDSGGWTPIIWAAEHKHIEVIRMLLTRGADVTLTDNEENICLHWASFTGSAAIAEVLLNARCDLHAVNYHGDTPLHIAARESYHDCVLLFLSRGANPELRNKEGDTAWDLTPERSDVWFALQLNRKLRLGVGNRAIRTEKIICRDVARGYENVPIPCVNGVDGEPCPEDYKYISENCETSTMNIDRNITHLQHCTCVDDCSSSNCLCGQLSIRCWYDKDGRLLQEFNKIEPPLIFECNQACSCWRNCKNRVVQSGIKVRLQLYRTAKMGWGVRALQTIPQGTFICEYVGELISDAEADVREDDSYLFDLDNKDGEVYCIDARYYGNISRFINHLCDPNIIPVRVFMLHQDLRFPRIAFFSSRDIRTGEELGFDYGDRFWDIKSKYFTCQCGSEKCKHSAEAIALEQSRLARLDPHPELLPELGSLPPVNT
Sequence of Histone acetyltransferase p300 (Homo sapiens) (Q09472 whole entry): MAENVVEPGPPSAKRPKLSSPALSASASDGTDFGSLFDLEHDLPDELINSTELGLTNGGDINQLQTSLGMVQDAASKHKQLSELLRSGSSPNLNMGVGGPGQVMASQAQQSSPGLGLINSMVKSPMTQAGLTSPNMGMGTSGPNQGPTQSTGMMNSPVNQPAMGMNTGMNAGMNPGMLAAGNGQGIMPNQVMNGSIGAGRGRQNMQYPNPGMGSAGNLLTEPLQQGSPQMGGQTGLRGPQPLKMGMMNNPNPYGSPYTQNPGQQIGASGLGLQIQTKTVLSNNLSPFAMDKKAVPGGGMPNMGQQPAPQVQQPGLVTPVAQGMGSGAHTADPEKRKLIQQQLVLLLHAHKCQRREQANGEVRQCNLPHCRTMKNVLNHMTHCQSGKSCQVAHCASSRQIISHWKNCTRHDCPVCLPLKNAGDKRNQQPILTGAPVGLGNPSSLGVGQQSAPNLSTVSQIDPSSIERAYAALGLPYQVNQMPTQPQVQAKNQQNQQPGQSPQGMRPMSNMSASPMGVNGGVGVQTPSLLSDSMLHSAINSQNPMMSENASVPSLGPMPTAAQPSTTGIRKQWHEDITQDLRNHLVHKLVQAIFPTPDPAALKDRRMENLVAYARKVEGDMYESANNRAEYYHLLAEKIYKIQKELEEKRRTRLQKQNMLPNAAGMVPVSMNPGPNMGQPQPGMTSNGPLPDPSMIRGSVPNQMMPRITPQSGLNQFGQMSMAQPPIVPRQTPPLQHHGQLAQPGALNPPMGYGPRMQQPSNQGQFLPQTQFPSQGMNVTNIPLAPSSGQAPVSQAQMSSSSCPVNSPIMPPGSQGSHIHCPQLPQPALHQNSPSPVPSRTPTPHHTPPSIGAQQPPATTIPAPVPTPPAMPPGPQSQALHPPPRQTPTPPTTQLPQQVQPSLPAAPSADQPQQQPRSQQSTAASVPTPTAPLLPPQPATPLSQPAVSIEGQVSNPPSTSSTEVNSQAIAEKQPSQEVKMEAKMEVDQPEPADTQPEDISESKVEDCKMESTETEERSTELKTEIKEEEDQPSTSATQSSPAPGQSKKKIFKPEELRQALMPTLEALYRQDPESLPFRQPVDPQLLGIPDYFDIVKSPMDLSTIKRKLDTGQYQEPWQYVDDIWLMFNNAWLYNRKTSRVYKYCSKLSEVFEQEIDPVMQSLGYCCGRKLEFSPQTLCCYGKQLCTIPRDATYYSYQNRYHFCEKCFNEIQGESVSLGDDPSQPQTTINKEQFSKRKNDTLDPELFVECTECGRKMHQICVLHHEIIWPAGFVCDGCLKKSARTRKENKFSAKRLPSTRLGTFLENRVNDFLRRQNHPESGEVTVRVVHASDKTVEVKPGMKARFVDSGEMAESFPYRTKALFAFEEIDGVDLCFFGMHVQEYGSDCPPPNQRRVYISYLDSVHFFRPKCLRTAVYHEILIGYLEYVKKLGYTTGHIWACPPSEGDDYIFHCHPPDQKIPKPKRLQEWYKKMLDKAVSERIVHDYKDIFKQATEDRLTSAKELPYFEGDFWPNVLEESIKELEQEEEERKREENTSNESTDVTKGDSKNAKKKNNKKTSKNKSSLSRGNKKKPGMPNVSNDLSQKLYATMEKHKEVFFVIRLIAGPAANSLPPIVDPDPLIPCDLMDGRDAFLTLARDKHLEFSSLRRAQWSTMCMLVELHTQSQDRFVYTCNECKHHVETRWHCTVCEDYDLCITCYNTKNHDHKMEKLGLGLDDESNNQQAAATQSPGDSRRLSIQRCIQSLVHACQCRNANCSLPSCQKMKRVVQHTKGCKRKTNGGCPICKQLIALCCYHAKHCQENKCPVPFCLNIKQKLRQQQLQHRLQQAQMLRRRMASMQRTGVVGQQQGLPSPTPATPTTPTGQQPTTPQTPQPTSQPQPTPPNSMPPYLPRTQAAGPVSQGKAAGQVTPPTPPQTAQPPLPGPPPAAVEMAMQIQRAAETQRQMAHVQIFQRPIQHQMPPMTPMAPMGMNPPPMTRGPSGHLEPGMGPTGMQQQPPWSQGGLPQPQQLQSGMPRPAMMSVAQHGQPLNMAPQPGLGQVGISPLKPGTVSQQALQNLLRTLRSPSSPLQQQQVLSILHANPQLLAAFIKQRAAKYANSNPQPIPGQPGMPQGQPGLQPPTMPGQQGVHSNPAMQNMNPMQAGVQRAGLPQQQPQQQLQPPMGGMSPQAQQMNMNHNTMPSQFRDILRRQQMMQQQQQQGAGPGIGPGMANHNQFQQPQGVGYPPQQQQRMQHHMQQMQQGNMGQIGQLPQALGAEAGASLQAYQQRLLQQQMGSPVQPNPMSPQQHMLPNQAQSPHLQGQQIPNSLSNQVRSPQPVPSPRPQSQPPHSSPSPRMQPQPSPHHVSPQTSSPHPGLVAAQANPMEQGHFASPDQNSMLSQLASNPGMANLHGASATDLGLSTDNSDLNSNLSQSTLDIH
Sequence of Histone-lysine N-methyltransferase KMT5B (Homo sapiens) (Q4FZB7 whole entry, looked up): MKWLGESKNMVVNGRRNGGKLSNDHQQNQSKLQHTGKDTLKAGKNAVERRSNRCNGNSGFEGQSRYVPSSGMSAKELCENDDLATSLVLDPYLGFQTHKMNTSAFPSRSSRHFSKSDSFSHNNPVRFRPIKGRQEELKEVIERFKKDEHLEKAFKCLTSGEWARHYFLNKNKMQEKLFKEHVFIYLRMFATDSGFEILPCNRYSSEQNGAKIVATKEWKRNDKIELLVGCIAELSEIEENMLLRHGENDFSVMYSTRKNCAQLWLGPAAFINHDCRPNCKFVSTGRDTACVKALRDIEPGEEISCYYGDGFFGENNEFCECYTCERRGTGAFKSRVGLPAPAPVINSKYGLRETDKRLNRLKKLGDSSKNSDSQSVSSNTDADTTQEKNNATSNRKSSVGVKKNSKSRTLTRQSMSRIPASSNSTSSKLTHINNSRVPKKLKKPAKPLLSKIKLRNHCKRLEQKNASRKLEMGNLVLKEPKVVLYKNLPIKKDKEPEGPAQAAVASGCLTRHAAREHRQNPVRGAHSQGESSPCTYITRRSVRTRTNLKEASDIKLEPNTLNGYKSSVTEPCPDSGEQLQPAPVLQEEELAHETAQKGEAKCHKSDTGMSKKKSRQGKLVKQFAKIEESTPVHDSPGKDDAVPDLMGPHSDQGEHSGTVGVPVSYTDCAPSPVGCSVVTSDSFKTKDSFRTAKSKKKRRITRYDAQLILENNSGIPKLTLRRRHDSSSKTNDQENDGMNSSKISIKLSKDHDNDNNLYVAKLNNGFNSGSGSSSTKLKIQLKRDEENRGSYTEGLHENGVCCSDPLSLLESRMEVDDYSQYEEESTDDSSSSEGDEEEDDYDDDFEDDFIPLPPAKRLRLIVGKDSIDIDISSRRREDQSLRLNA
Sequence of DNMT3B-DNMT3L complex (Homo sapiens) (Q9UJW3 whole entry, looked up, other chains not shown): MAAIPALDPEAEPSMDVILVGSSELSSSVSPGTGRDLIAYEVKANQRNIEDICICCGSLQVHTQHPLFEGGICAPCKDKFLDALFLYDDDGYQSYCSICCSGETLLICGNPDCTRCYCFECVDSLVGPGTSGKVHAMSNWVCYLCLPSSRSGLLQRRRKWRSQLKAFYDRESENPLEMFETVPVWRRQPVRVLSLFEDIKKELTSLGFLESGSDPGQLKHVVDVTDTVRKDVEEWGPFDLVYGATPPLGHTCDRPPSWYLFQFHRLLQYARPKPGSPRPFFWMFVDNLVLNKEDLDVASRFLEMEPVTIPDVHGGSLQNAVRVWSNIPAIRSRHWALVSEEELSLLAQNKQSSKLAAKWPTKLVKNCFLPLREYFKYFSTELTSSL

IC50 [1]: 0.088 µM | solubility kinetic [2]: 363 µg/mL (≈ 915 µM) | Kd [3]: 0.133 µM | inhibition [4]: 86% | inhibition [5]: Active | inhibition [6]: inactive | inhibition [7]: inactive | inhibition [8]: inactive | inhibition [9]: inactive | inhibition [10]: inactive | inhibition (Homo sapiens [11]): inactive | inhibition [12]: inactive | inhibition [13]: inactive | inhibition (Homo sapiens [14]): inactive | inhibition [15]: inactive | inhibition [16]: inactive | inhibition [17]: inactive | inhibition [18]: inactive | IC50 [19]: > 20 µM | IC50 [20]: > 20 µM | IC50 [21]: > 20 µM | IC50 [22]: > 20 µM | IC50 [23]: > 20 µM | IC50 [24]: > 20 µM | IC50 [25]: > 20 µM | IC50 [26]: > 20 µM | IC50 (COLO-679): > 10 µM | IC50 (Jurkat): > 10 µM
Structure (SMILES): C[C@H]1CC(=O)Nc2cc(C(=O)NCCC3CC3)ccc2N1C(=O)N1CC2CC2C1 (some centres not stated)
IC50 (HGC-27): > 10 µM | IC50 (Hs746T): > 10 µM | IC50 (PaTu 8988t): > 10 µM | IC50 (SUD4): > 10 µM
